# High-throughput results deposited in PubChem BioAssay by several laboratories.
# Sampled rows, rich in hits. Any-hit rate of the full collection: about 2.7%.
# PP1 counter = counter-screen for PP5 inhibitors: inhibitors of human PP1-alpha | P62136 | inhibition, % at 6.7 µM | purified PP1alpha, OMFP fluorescence | hit rate 0.9% among 320,000;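 active = inhibition above the mean inhibition of all tested compounds plus 3 SD, computed separately for each screening campaign, cut at about 15% in these data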
# Rpn11 block = Rpn11 (human) deubiquitinase inhibition. O00487. human 26S proteasome, Ub4-pepOG fluorescence polarization; 20S core pre-blocked with epoxomicin. inhibition, % at 20 µM. hit rate 0.59% among 360,000. AID 588493;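 active = inhibition at 20 µM, scaled to each plate's controls, above about 33%, limit read from the data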
# NadD block = blocks S. aureus nicotinate mononucleotide adenylyltransferase; purified NadD enzyme, colorimetric absorbance read-out; inhibition, % at 20 µM; hit rate 0.78% among 360,000; in the data active = inhibition above about 26%
# TPT1 inh = C. albicans TPT1 enzyme inhibition. recombinant caTPT1, FP RNA substrate dephosphorylation. hit rate 0.81% among 300,000. inhibition, % at 5 µM;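 active = inhibition above the mean of all tested compounds plus 3 SD, set per screening campaign, cut at about 24% in these data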;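 also: plate controls were DMSO alone for no effect and ferristatin control at 100 nM for full effect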
# CSN inh = inhibitors of human CSN-mediated cullin deneddylation; Q92905; Purified CSN, SCF-Nedd8-OG deneddylation, fluorescence polarization; inhibition, % at 12.5 µM; hit rate 0.38% among 360,000;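 active = pattern-corrected inhibition above about 35%, with an unprinted fluorescence ratio check between 0.5 and 1.5, limit read from the data, passing the limit was not always enough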;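 also: 0% = enzyme with substrate and 100% = substrate without enzyme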
# Target sequence (Q92905 whole entry, looked up, one chain of several): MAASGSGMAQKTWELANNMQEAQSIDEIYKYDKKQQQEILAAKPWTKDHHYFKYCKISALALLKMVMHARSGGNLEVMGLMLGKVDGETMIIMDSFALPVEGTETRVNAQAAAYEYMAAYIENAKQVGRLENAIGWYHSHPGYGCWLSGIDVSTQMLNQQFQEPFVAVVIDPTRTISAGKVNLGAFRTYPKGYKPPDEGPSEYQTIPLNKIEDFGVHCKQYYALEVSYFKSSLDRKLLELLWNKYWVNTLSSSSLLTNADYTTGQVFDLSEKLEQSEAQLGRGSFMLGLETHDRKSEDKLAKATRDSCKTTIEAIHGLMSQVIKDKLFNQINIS
#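 Material: purified human Csn5 enzyme expressed in HEK293T cells / Medium: Tris buffer pH 7.5, NaCl, DTT, Tween-20, trehalose, ovalbumin / Compound dosing: 12.5 µM single point / Schedule: 90 min incubation of compound, enzyme and substrate at room temperature / Signal: fluorescence polarization of the substrate / Control set: no-enzyme wells high, enzyme-with-substrate wells low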
# HNF4A DNA FP = change in binding of human HNF4 alpha to DNA; HNF4a-FITC DNA binding, fluorescence polarization, 1 h; activity change, % at 10 µM; hit rate 0.3% among 360,000; P41235; in the data active = activity change above about 30%, passing the limit was not always enough
# Starred values were filed as active, the others as inactive; / = no result given.
SMILES,PP1 counter,Rpn11 block,NadD block,TPT1 inh,CSN inh,HNF4A DNA FP
O=C(Sc1n[nH]c(=O)[nH]c1=O)c1ccccc1,/,2,-7,/,-5,0
COc1ccc(CC(=O)Nc2cccc(S(=O)(=O)N3CCOCC3)c2)cc1OC,-2,1,1,/,2,1
CC(C)[C@H](NC(=O)c1ccccc1Cl)C(=O)Nc1ccc(S(=O)(=O)Nc2nccs2)cc1,/,2,8,/,-3,4
CCc1ccc(/C=C2/SC(N3CCOCC3)=NC2=O)cc1,-1,-3,-3,-1,2,-1
NC(=S)n1[nH]c(-c2ccc([N+](=O)[O-])cc2)c(N=Nc2ccccc2[N+](=O)[O-])c1=O,/,-32,64*,/,-6,-29
COc1cccc(C(C)(O)c2nc(-c3ccc(OC)nc3)cs2)c1 (centres undefined),/,1,0,/,8,-4
CCOC(=O)/C(C#N)=N\Nc1cc(Cl)ccc1OC,-5,10,-9,7,24,75*
CC(C)(C)C(=O)/C=c1\s/c(=C\c2ccc(-c3ccc([N+](=O)[O-])cc3)o2)c(=O)n1CC(=O)NC(N)=O,4,/,15,104*,-104,96
O=C(c1cnc(Cc2c[nH]c3ccccc23)c(I)c1)N1CCN(Cc2ccccc2)CC1,/,0,9,/,42*,1
CCCCNC(=O)c1[nH]c(C)c(C(C)=O)c1C,-3,-4,0,-2,-1,34*
C#CCOCCOCCOCCNc1nc(N2CCN(C(=O)[C@H](CCCCN)n3cc([C@@H](N)C(C)CC)nn3)CC2)nc(N2CCN(C(=O)[C@H](Cc3cc4ccccc4[nH]3)n3cc([C@@H](N)CC(C)C)nn3)CC2)n1 (some centres undefined),13,23,8,-3,45*,49*
O=C1NC(=O)/C(=C\c2ccc(OCc3cnc(Cl)s3)cc2)S1,-6,23,6,0,37*,-6
OC(c1ccccc1)(c1ccccc1)c1nccn1-c1ccccc1,/,-8,0,/,1,-1
CCOc1ccc2nc(NC3=NC(C)(C)C=C(C)N3)nc(C)c2c1,-1,0,-1,5,5,4
CCC12CN3CCN(CC(C3)/C1=N\NC(=O)Nc1ccccc1)C2,-8,-6,3,2,2,4
COc1cccc(/C=C2/NC(=O)N(CC(=O)Nc3ccc(C)cc3)C2=O)c1OCc1cccc(C(=O)O)c1,-2,2,-6,-4,37*,-6
C#CCN1C(=O)S/C(=C\c2cc3c(cc2OC)OCO3)C1=O,-3,/,-7,9,50*,56
N#CCCN(C(=O)COC(=O)c1cc(=O)[nH]c2ccccc12)c1ccccc1,/,-1,4,/,-1,1
O=C(NCc1ccccn1)C(=O)NCC1OCCN1S(=O)(=O)c1ccc(Cl)cc1 (centres undefined),-5,-1,-8,0,0,-3
CCc1ccccc1NC(=O)CC(NCc1ccccc1)C(=O)O (centres undefined),4,4,-3,-1,-3,-1
COc1ccccc1CN(C(=O)CCl)C(C(=O)NC1CCCCC1)c1ccncc1 (centres undefined),17*,-22,22,-3,-8,-2
CCS(=O)(=O)c1ccc(OC)c(N=Nc2ccc(O)c3ncccc23)c1,15*,29,11,-5,-4,-1
O=C(O)c1cccc2c(-c3ccccc3)c(-c3ccccc3)[nH]c12,15*,3,4,0,4,-3
O=C(COC(=O)c1ccc([N+](=O)[O-])s1)Nc1ncc(C(F)(F)F)cc1Cl,3,25,11,10,38*,13
Cc1cc(C(=O)Cn2nc(C(=O)O)c3ccccc3c2=O)c(C)n1CC(F)(F)F,-16,2,0,3,-3,1
SMILES,PP1 counter,Rpn11 block,NadD block,TPT1 inh,CSN inh,HNF4A DNA FP
COc1ccc(C(C#N)=Cc2ccc(OC)c(OC)c2)cc1,/,1,-8,/,2,-1
OCCCc1nc2n(n1)C(c1ccccc1Cl)C=C(c1cccs1)N2 (centres undefined),-8,-25,10,24*,3,22
CCc1cc2c(=O)nc3n(c2s1)Cc1ccccc1/C3=C(/O)c1cccc([N+](=O)[O-])c1,-3,4,25,5,0,0
COc1ccc(/C=C/C(=O)NC(=S)NNC(=O)c2cccs2)cc1,17*,0,6,0,13,2
CN(c1ccccc1)S(=O)(=O)c1ccc(C(=O)NNC(=O)c2ccccc2F)cc1,-3,-2,-2,/,4,-1
S=c1[nH]nc(-c2ccc3ccccc3n2)o1,0,-4,-7,3,113*,1
COc1ccc(-c2csc(/C(C#N)=C\c3ccc(OC)c([N+](=O)[O-])c3)n2)cc1,-4,/,4,0,-8,15
Nc1ccc(N2CCCCC2)c2nonc12,17*,10,5,3,-9,0
CC(C)COC(=O)N(C)C[C@H]1OCc2cnnn2CCCC(=O)N([C@H](C)CO)C[C@H]1C,/,-2,-2,/,5,4
COCCN1C(=O)C(O)=C(C(=O)c2ccco2)C1c1cccc(Oc2ccccc2)c1 (centres undefined),25*,2,12,-6,5,-2
COCOc1ccc(-c2ncc(OC)nc2NC(=O)c2ccsc2)cc1,/,6,-4,/,-4,2
Cc1cccc2sc(NNC(=O)c3ccc(S(=O)(=O)N4CCCC(C)C4)cc3)nc12 (centres undefined),10,19,23,-2,1,-4
Cn1ccc2c(N3CCCCC3)cc3c(c21)C1CCC3O1 (centres undefined),/,5,-6,/,-1,-2
COc1ccccc1/C=C1\S/C(=N/NC(=O)c2cccc(Br)c2)NC1=O,14,36,38*,2,5,6
